Reference: ChEMBL document CHEMBL3994584, “Identification of novel fluorescent probes preventing PrPSc replication in prion diseases” (Eur J Med Chem, 2017)
Activity calls are given as the source filed them. No cut-off for these calls is given here.

Experiments:
[1] = Cytotoxicity against mouse ScN2a cells assessed as cell viability at 1 uM after 5 days by MTT assay relative to control; format: cell-based; settings: read-out: Activity
Outline: (§1)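 ScN2a cells were seeded in MEM at 2.5×10^4 cells/mL and allowed to settle for 2 h. Compounds (DMSO stock, diluted in EtOH then medium) were added at 0.1, 1 and 10 μM for 5 days at 37 °C under 5% CO2. MTT (5 mg/mL) was applied for 3 h and solubilized with DMSO/2-propanol. Plates were read at 570/690 nm. Viability is given as % of untreated control, mean ± SD of three independent experiments.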

[2] = Cytotoxicity against mouse ScN2a cells assessed as growth inhibition at 1 uM after 5 days by MTT assay relative to control; format: cell-based; settings: read-out: GI; outline: as §1
Mus musculus [3] = organism: Mus musculus; assay: Binding affinity to PrPSc aggregates in mouse prion protein RML infected mouse ScN2a cells incubated for 8 mins followed by proteinase K digestion using FITC filter by fluorescence confocal microscopic method
Outline: (§2)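 N2a or ScN2a cells were grown on coverslips for 24 h, then fixed and permeabilized (4% formaldehyde/0.1% Triton X-100, 1 h, RT) and denatured with 6 M GdnHCl for 10 min. Where PK was used: 20 µg/mL for 15 min at 37 °C, stopped with PMSF. After NGS blocking, cells were stained with compound at 0.025% in 80% EtOH for 8 min at RT. Imaging was by confocal microscopy with a FITC filter.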

[4] = Cytotoxicity against mouse ScN2a cells assessed as cell viability at 0.1 uM after 5 days by MTT assay relative to control; format: cell-based; settings: read-out: Activity; outline: as §1
[5] = Cytotoxicity against mouse ScN2a cells assessed as cell viability at 10 uM after 5 days by MTT assay relative to control; format: cell-based; settings: read-out: Activity; outline: as §1
Mus musculus [6] = organism: Mus musculus; assay: Antiprion activity against mouse prion protein RML infected mouse ScN2a cells assessed as proteinase K-resistant PrPSc level at 0.1 uM incubated for 5 days followed by proteinase K digestion by Western blot method relative to control
Outline: (§3)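 RML-infected ScN2a cells were treated with 0.1, 1 and 10 μM for 5 days, with DMSO ≤0.1% final. Lysates (500 μg protein) were digested with 10 μg PK for 1 h at 37 °C, stopped with 2 mM PMSF and ultracentrifuged. Pellets were run on SDS-PAGE and immunoblotted with anti-PrP Fab W226, with ECL detection. Densitometry gave PK-resistant PrPSc over total PrP, with untreated set to 100%. Three independent experiments.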

Mus musculus [7] = organism: Mus musculus; assay: Antiprion activity against mouse prion protein RML infected mouse ScN2a cells assessed as proteinase K-resistant PrPSc level at 1 uM incubated for 5 days followed by proteinase K digestion by Western blot method relative to control; outline: as §3
Mus musculus [8] = organism: Mus musculus; assay: Antiprion activity against mouse prion protein RML infected mouse ScN2a cells assessed as proteinase K-resistant PrPSc level at 10 uM incubated for 5 days followed by proteinase K digestion by Western blot method relative to control; outline: as §3
N2a = assay: Effect on cellular prion protein level in mouse N2A cells up to 10 uM incubated for 5 days by Western blot method; format: functional, cell-based
Outline: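 Non-infected N2a cells were treated at 0.1, 1 and 10 μM for 5 days. Lysates (50 µg protein, no PK digestion) were immunoblotted with anti-PrP Fab W226. PrPC was normalized to actin, with untreated controls set to 100%. Done in triplicate.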

[9] = Antiprion activity against mouse prion protein RML infected mouse ScGT1 cells assessed as reduction in proteinase K-resistant PrPSc level incubated for 7 days followed by proteinase K digestion by ELISA; settings: ScGT1, 168 h
Mus musculus [10] = organism: Mus musculus; assay: Binding affinity to proteinase K sensitive cellular prion protein in mouse N2A cells incubated for 8 mins by fluorescence confocal microscopic method; format: cell-based; outline: as §2

| SMILES | viability at 120 h, 1 µM [1] | inhibition at 120 h, 1 µM [2] | Activity (Mus musculus [3]) | viability at 120 h, 0.1 µM [4] | viability at 120 h, 10 µM [5] | Activity (Mus musculus [6]) | Activity (Mus musculus [7]) | Activity (Mus musculus [8]) | Activity (N2a) | IC50 [9] | Activity (Mus musculus [10]) |
| --- | --- | --- | --- | --- | --- | --- | --- | --- | --- | --- | --- |
| CN(CCCCNc1c2c(nc3ccccc13)CCCC2)CCCNc1c2c(nc3ccccc13)CCCC2 | 76.9% | > 20% |  |  |  |  |  |  |  |  |  |
| Cc1ccc2c(c1)sc(-c1ccc(N(C)C)cc1)[n+]2C |  |  | Active |  |  |  |  |  |  |  |  |
| CC1=CC2=NC(N/N=C/c3ccnc4ccccc34)=C3CC=CN3C2C=C1C (centres undefined) | 98.6% |  |  | 96.7% | 86.5% | 137% | 100% | 29% | inactive |  |  |
| COC(=O)C1=CC2=NC(N/N=C/c3ccnc4ccccc34)=C3CC=CN3C2C=C1 (centres undefined) | 89.3% |  |  | 72.6% | 67.1% | 104% | 131% | 30% | inactive |  |  |
| COc1ccc2c(C)cc(N/N=C/c3ccnc4ccccc34)nc2c1 | 84.8% |  |  | 93.9% | 83.8% | 88% | 77% | 13% | inactive |  |  |
| FC1=CC2=NC(N/N=C/c3ccnc4ccccc34)=C3NC=CN3C2C=C1 (centres undefined) | 92.6% |  |  | 87.7% | 72.9% | 76% | 34% | 31% | inactive |  |  |
| C(=C\c1ccco1)/NNc1nc2ccccc2n2cccc12 | 88.5% |  |  | 96.8% | 71.4% | 105% | 86% | 35% | inactive |  |  |
| C1=CC2=NC(N/N=C/c3ccnc4ccccc34)=C3CC=CN3C2C=C1 (centres undefined) | 88.3% |  |  | 92.3% | 87% | 90% | 78% | 27% | inactive |  |  |
| C1=CC2C(=NC(N/N=C/c3ccnc4ccccc34)=C3CC=CN32)N=C1 (centres undefined) | 98.6% |  |  | 104% | 75.6% | 128% | 144% | 83% | inactive |  |  |
| C1=CC2=NC(N/N=C/c3ccc4ccccc4n3)=C3CC=CN3C2C=C1 (centres undefined) | 94.8% |  |  | 87.6% | 90.9% | 54% | 47% | 34% | inactive |  |  |
| COC1=CC2=NC(N/N=C/c3ccnc4ccccc34)=C3CC=CN3C2C=C1 (centres undefined) | 96.3% |  | Active | 107% | 83.3% | 76% | 35% | 9% | inactive | 1600 nM | inactive |
| C(=C\c1cccs1)/NNc1nc2ccccc2n2cccc12 | 81.9% |  |  | 78.9% | 80.7% | 88% | 79% | 72% | inactive |  |  |
| c1ccc2c(NCCCCCCCCNc3c4c(nc5ccccc35)CCCC4)c3c(nc2c1)CCCC3 | 0.7% | > 20% |  |  |  |  |  |  |  |  |  |
| C1=CC2=NC(N/N=C/c3ccnc4ccccc34)=C3NC=CN3C2C=C1 (centres undefined) | 98.5% |  |  | 94.4% | 83.2% | 178% | 131% | 30% | inactive |  |  |
| COC(=O)C1=CC2=NC(N/N=C/c3ccc4ccccc4n3)=C3CC=CN3C2C=C1 (centres undefined) | 88.2% | > 20% |  | 92.6% | 45.4% |  |  |  |  |  |  |
